Data on 45 compounds can be found in ChEMBL document CHEMBL2069204, “N-1-Alkyl-2-oxo-2-aryl amides as novel antagonists of the TRPA1 receptor” (Bioorg Med Chem Lett, 2012).

The target in series [1] is T1, Transient receptor potential cation channel subfamily A member 1 (Homo sapiens, UniProt O75762). Briefly: Antagonist activity at human TRPA1 expressed in HEK293 cells assessed as inhibition of Ca2+-induced intracellular calcium flux by FLIPR assay. Type of series: functional, cell-based. The essentials:
(§1)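 Fluorescence-based TRPA1 antagonist assay with the agonist as the stimulus: Ca2+ for line 1 and Zn2+ for line 2. Results are reported as pIC50. Compounds with pIC50 > 5 were checked by automated electrophysiology on IonWorks to exclude autofluorescence artefacts. The IC50s from the two agonist formats were pooled and treated as one data set.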

The target in series [2] is T1, Transient receptor potential cation channel subfamily A member 1. Briefly: Antagonist activity at human TRPA1 expressed in HEK293 cells assessed as inhibition of Zn2+-induced intracellular calcium flux by FLIPR assay. Type of series: functional, cell-based. The essentials:
as §1

Series [3] is described as follows: Solubility of the compound in phosphate buffer at pH 7.4 by dried DMSO method. In kind it is physicochemical. The essentials: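 Measured by the 'dried DMSO' method in phosphate buffer at pH 7.4. Results are binned as low (<1–5 μM), medium (5–25 μM) or good (>25 μM).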
The nature of series [4]: Metabolic stability in human microsomes assessed as glutathione adduct formation.

Converted amounts (≈) assume the structure as drawn. The source made the active and inactive calls. The calls are words filed in the database; no cut-off is given here.

T1 sequence (O75762 whole entry): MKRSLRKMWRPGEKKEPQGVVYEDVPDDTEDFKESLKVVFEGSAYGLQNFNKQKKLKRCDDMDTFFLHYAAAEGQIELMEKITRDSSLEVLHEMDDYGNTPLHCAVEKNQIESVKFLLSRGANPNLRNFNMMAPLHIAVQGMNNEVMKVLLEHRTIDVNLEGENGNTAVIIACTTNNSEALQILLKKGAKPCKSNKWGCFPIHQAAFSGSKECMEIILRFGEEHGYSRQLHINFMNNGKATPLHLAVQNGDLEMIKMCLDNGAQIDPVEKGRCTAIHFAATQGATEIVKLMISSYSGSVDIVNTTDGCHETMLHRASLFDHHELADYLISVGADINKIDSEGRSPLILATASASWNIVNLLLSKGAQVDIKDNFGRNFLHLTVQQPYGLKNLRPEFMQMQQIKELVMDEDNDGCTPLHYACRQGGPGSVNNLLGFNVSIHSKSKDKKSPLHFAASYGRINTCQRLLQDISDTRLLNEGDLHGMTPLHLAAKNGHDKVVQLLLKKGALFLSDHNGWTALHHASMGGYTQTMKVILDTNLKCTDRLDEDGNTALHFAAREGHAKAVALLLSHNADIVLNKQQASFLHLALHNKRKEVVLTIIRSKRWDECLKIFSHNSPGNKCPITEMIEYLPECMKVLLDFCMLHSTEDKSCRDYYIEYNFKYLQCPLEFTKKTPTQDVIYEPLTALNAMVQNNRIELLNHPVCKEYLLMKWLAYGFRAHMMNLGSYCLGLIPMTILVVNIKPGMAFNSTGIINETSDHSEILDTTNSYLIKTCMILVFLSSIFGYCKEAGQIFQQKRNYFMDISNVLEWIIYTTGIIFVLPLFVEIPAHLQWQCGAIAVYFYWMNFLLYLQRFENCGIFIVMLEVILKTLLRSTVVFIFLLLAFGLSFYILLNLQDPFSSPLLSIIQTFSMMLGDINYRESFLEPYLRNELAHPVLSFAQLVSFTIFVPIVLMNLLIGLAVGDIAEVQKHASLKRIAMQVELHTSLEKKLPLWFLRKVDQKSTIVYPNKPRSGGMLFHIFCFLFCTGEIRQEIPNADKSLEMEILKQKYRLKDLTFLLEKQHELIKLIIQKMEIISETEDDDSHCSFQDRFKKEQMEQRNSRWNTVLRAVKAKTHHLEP

As to `CC(C)C(NC(=O)c1ccccc1)C(=O)c1ccc(Cl)c(Cl)c1` (racemic), the IC50 in series [1] was 3980 nM.

For `CC(C)C(NC(=O)c1cc2ccccc2n1C)C(=O)c1ccc(C#N)cc1` (stereo unspecified), the IC50 is 1580 nM in series [2] and 3980 nM in series [1].

The compound `CC(C)C(NC(=O)c1ccccc1)C(=O)c1ccc(C#N)cc1` (racemic) registered a kinetic solubility in series [3] of 150 µM (≈ 46 µg/mL). The IC50 in series [1] is 3980 nM.

As to `CC(C)C(NC(=O)OC(C)(C)C)C(=O)c1ccc(Cl)cc1` (stereo unspecified), the IC50 was 794 nM in series [2] and 1000 nM in series [1].

For `CC(C)C(NC(=O)c1ccccc1)C(=O)c1ccc([N+](=O)[O-])cc1` (racemic), the IC50 in series [2] is 251 nM; in series [1] it was 316 nM.

`CC(C)C(NC(=O)N1CCc2ccccc2C1)C(=O)c1ccc(C#N)cc1` (stereo unspecified): the concentration for half-maximal inhibition (IC50) in series [2] and in series [1] was 5010 nM each time. Also, the Stability entry in series [4] is “Unstable”.

On to `CC(C)C(NC(=O)c1ccccc1)C(=O)c1ccc(N)cc1` (racemic), for which the pIC50 entry in series [2] and in series [1] was “inactive” in each case.

Take `CC(C)C(NC(=O)OC(C)(C)C)C(=O)c1ccc(C#N)c(F)c1` (stereo unspecified): the IC50 was 2000 nM in series [2] and 1260 nM in series [1].

With `O=C(CNC(=O)c1ccccc1)c1ccc(Cl)cc1`, the pIC50 entry in series [2] and in series [1] was “inactive” throughout.

For the compound `CC(C)C(NC(=O)c1ccccc1)C(=O)c1cccc(Cl)c1` (racemic), the negative-log IC50 (pIC50) in series [2] is less than 4.5. In series [1], the pIC50 result is “inactive”.

Take `CC(C)C(NC(=O)Nc1ccc(F)cc1)C(=O)c1ccc(C#N)cc1` (stereo unspecified): the pIC50 result in series [2] and in series [1] was “inactive” each time.

`C=CCN(CC=C)c1ccc(C(=O)C(NC(=O)c2ccccc2)C(C)C)cc1` (racemic): in series [2], the pIC50 was less than 4.5. Further, in series [1], the pIC50 entry was “inactive”.

On to `CC(C)(C)C(NC(=O)c1ccccc1)C(=O)c1ccc(Cl)cc1` (stereo unspecified), for which the values for the IC50 in series [2] and in series [1] were 398 nM and 1000 nM, respectively.

`O=C(NC1(C(=O)c2ccc(Cl)cc2)CCC1)c1ccccc1`: the pIC50 entry in series [2] and in series [1] was “inactive” throughout.

`CC(C)C(NC(=O)c1cc(Cl)ccc1C(F)(F)F)C(=O)c1ccc([N+](=O)[O-])cc1` (stereo unspecified): the concentration for half-maximal inhibition (IC50) in series [2] is 10 nM. In addition, the solubility (kinetic) in series [3] was less than 1 µM.

For the compound `Cc1noc(C(C)C)c1C(=O)NC1C(=O)c2ccc(Cl)cc2CC1(C)C` (stereo unspecified), the pIC50 result in series [2] is “inactive”.

For the compound `CC(C)C(NC(=O)OC(C)(C)C)C(=O)c1ccc(C#N)cc1` (stereo unspecified), the IC50 is 2510 nM in series [2] and 6310 nM in series [1].

For `CC(C)C(NC(=O)N(C)C(C)(C)C)C(=O)c1ccc(Cl)cc1` (stereo unspecified), the IC50 in series [2] was 631 nM; in series [1] it was 251 nM.

With `CC(C)C(NC(=O)c1cnn(C(C)(C)C)c1C(F)(F)F)C(=O)c1ccc2nonc2c1` (stereo unspecified), the concentration for half-maximal inhibition (IC50) in series [2] was 398 nM.

Regarding `CC(C)C(NC(=O)c1ccccc1)C(=O)c1ccc(Cl)cc1` (single isomer, unassigned; isomer 2), the pIC50 result in series [2] and in series [1] was “inactive” each time.

On to `CC(C)C(NC(=O)c1ccccc1)C(=O)c1ccc(Cl)cc1` (racemic), for which the 50% inhibitory concentration (IC50) is 1260 nM in series [2] and 2510 nM in series [1].

On to `CC(C)C(NC(=O)c1cc(Cl)ccc1F)C(=O)c1ccc(C#N)cc1` (stereo unspecified), for which the concentration for half-maximal inhibition (IC50) in series [2] is 2000 nM. For the same compound, the pIC50 result in series [1] is “inactive”.

Take `Cc1noc(C(C)C)c1C(=O)NC(C(=O)c1ccc(C#N)c(F)c1)C(C)(C)C` (stereo unspecified): the IC50 in series [2] is 200 nM. The same compound gave a solubility (kinetic) in series [3] of 80 µM (≈ 30.8 µg/mL).

For the compound `CC(C)C(C)(NC(=O)c1ccccc1)C(=O)c1ccc(Cl)cc1` (stereo unspecified), the pIC50 result in series [2] was “inactive”. Moreover, the IC50 in series [1] is 3160 nM.

On to `COc1ccc(C(=O)NC(C(=O)c2ccc(C#N)cc2)C(C)C)cc1` (stereo unspecified), for which the half-maximal inhibitory concentration (IC50) in series [2] is 6310 nM; in series [1], 12600 nM.

Regarding `CCCC(NC(=O)c1ccccc1)C(=O)c1ccc(Cl)cc1` (stereo unspecified), the pIC50 result in series [2] and in series [1] was “inactive” throughout.

Regarding `CC(C)C(NC(=O)c1cnoc1C(C)(C)C)C(=O)c1ccc(C#N)cc1` (stereo unspecified), the IC50 is 501 nM in series [2] and 1000 nM in series [1].

For the compound `CC(C)C(NC(=O)c1ccc(Cl)cc1Cl)C(=O)c1ccc(C#N)cc1` (stereo unspecified), the figures for the half-maximal inhibitory concentration (IC50) in series [2] and in series [1] were 2510 nM and 5010 nM, respectively.

`CC(C)C(NC(=O)c1cc(C(F)(F)F)ccc1Cl)C(=O)c1ccc(C#N)cc1` (stereo unspecified): the 50% inhibitory concentration (IC50) in series [2] was 316 nM; in series [1] it was 398 nM.

In the case of `CCCCCCCCCC(=O)NC(C(=O)c1ccc(C#N)cc1)C(C)C` (stereo unspecified), the IC50 in series [2] was 1000 nM; in series [1], 2000 nM.

Consider `O=C(NC(C(=O)c1ccc(Cl)cc1)C1CC1)c1ccccc1` (stereo unspecified), for which the 50% inhibitory concentration (IC50) in series [2] and in series [1] was 2000 nM throughout.

As for `CC(C)C(NC(=O)c1ccccc1)C(=O)c1ccccc1` (racemic), the negative logarithm of the IC50 (pIC50) in series [2] is less than 4.5. The pIC50 entry in series [1] was “inactive”.

As for `CC(C)C(NC(=O)c1ccccc1)C(=O)c1ccc(F)cc1` (racemic), the IC50 in series [2] was 7940 nM; in series [1], 5010 nM.

For `CC(C)C(NC(=O)c1ccc(Cl)cc1)C(=O)c1ccc(C#N)cc1` (stereo unspecified), the IC50 in series [1] was 398 nM.

As for `CC(C)C(NC(=O)NCc1ccccc1)C(=O)c1ccc(C#N)cc1` (stereo unspecified), the pIC50 result in series [2] and in series [1] was “inactive” each time.

As for `Cc1noc(C(C)C)c1C(=O)NC(C(=O)c1ccc(C#N)cc1)C(C)C` (stereo unspecified), the IC50 in series [2] is 2000 nM; in series [1] it was 1580 nM.

Take `CC(C)C(NC(=O)c1ccccc1C(F)(F)F)C(=O)c1ccc(C#N)cc1` (stereo unspecified): the 50% inhibitory concentration (IC50) in series [2] is 5010 nM; in series [1], 3160 nM.

As to `CC(C)C(NC(=O)c1ccccc1)C(=O)c1ccc(Cl)cc1` (single isomer, unassigned; isomer 1), the IC50 in series [2] is 398 nM; in series [1] it was 1000 nM.

For `CC(C)C(NC(=O)c1ccccc1)C(=O)c1ccc(S(C)(=O)=O)cc1` (racemic), the pIC50 result in series [2] and in series [1] was “inactive” throughout.

As for `CC(C)C(NC(=O)c1ccc(Cl)cc1F)C(=O)c1ccc(C#N)cc1` (stereo unspecified), the figures for the concentration for half-maximal inhibition (IC50) in series [2] and in series [1] were 3980 nM and 3160 nM, respectively.

For `CC(C)C(NC(=O)N(C)C(C)(C)C)C(=O)c1ccc(C#N)cc1` (stereo unspecified), in series [1], the concentration for half-maximal inhibition (IC50) is 3980 nM.

Regarding `CC(C)C(NC(=O)OC(C)(C)C)C(=O)c1ccc(Cl)cn1` (stereo unspecified), the concentration for half-maximal inhibition (IC50) in series [2] was 15800 nM; in series [1], 5010 nM.

As to `CC(C)C(NC(=O)c1ccccc1)C(=O)c1ccc(Br)cc1` (racemic), the 50% inhibitory concentration (IC50) was 1260 nM in series [2] and 7940 nM in series [1].

Take `Cc1noc(-c2ccccc2)c1C(=O)NC(C(=O)c1ccc(C#N)cc1)C(C)C` (stereo unspecified): the IC50 in series [2] was 3980 nM; in series [1], 7940 nM.

As to `CC(C)C(NC(=O)NC(C)(C)C)C(=O)c1ccc(Cl)cc1` (stereo unspecified), the half-maximal inhibitory concentration (IC50) in series [2] was 2510 nM; in series [1], 2000 nM.
